The RNAGym collection of RNA variant scans (doi:10.1126/science.aae0568)
This sample holds only a part of the variants without activity.

B1: tRNA (parent)
chain: GUUCCGUUGGCGUAAUGGUAACGCGUCUCCCUCCUAAGGAGAAGACUGCGGGUUCGAGUCCCGUACGGAACG

Variants of: B1
Assay: yeast fitness relative to wild type (ratio to wild type); higher = fitter; tRNA-Arg(CCU), competitive growth, 37 C, YPD
How it was run: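 Start and end populations of a pooled competition were compared by 100-nucleotide paired-end sequencing of gene amplicons. The Saccharomyces cerevisiae strains carried tRNA-Arg(CCU) gene variants at the native genomic locus, synthesised with a 3% per-site mutation rate at 69 sites, and competed in YPD at 37°C for 24 hours in six parallel replicates. Darwinian fitness relative to wild type was based on the change in genotype frequencies. Genotypes required ≥ 100 starting reads, and estimates < 0.5 were set to 0.5.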

Variant	yeast fitness
U7A C27A C66U	≤ 0.5
G6C G52C	0.653
G6C G52A	0.683
U7C A37C C60G A65U A70C	0.569
U7A G12A C27A	≤ 0.5
U7A A69C	0.794
U7G A36C	0.614
U7C A14G A43G A69C	≤ 0.5
U7G A21C U59A	≤ 0.5
U7A A42G G52C G56A	≤ 0.5
U7A C34G C66U	≤ 0.5
G6C A45C	0.614
U7A A20G G41A A42C G50C A70G	≤ 0.5
G6C G50C C62G C66U	0.673
U7A C30U C33U C46U	≤ 0.5
U7C G17C A20G C27A G48A	0.509
G6C G12A G51C C66U	≤ 0.5
G6C A57U	0.663
G6C U7A C29A G51C	≤ 0.5
U7A C11A G18A C31U C34U U47C C49A G56A A57U	≤ 0.5
G6C C11A A43U G48C	≤ 0.5
U7A C29U A57C	≤ 0.5
U7C A14U G68A	≤ 0.5
G6C G17C C34U C46A U64A	0.597

Variant	yeast fitness
U7A A14G C31U G39C A40C A45U G68C	0.555
U7C C31G C33A C66A	≤ 0.5
U7C A57U	0.749
G6C C22G A37U A43G C62G	0.509
U7C U35C	0.86
U7A C31U	0.683
U7A A14U U16C A42U	≤ 0.5
U7C C27U A43U C61U	≤ 0.5
G6C U8A G51A	≤ 0.5
U7C G10C C24U C46U G63C	≤ 0.5
U7A A20G G23C C29G G51A G56U	≤ 0.5
U7C U32C C33G A70G	≤ 0.5
U7C U8A A20G C24G U64C	≤ 0.5
U7A C22A C31G U32G A42G G52A	≤ 0.5
U7A G9C G17C C34A G44A C46U G68A	≤ 0.5
G6C A37G C60U A65G	≤ 0.5
U7C G41A A42C G50C A70G	0.571
U7C C22A A45C C46U	≤ 0.5
U7A U16C C24G C30G A36U	≤ 0.5
G6C C11U A15G A21U C30G G44A G52A	0.791
U7A G12C A20G C34U C49G	≤ 0.5
G6C U7G U19A C27G U53A	0.612
U7A C24G C29G C30U A40C A65U	0.59
U7A A20G C46G G67C A69C	≤ 0.5

Variant	yeast fitness
U7C A14C C30G A40C A43U C55U	0.64
U7C U13C C31G C34U C55U G58A C61U	≤ 0.5
G6C A37G C60G A65U	≤ 0.5
G6U A70C	0.813
U7A A15U A36C A37U A43C C46U C49G G50A	≤ 0.5
G6C C34G	0.717
U7C U8A C27U	≤ 0.5
U7A G9C G17C C29G C33G G41C C66U	≤ 0.5
U7C G44C	0.84
U7A G52C G56A	0.554
U7C A15U C34A G39C A40C G56C C61G C62G G68C	≤ 0.5
U7C A21G A42U G58A	0.552
U7A C29A A65C	≤ 0.5
U7A U32G C33G A70U	≤ 0.5
G6C C11U A20C	≤ 0.5
U7A U47A	0.643
U7A U47G	0.557
U7C C30U C34A C46U G58A A65U	≤ 0.5
U7A C29A U47C G58A C61G A70U	0.588
G6C C11G C27U A42G	≤ 0.5
U7C C31U A57U A69C	≤ 0.5
U7G A14G U35G C46A G63C A65U	≤ 0.5
U7C A21U C30U C33G A70U	≤ 0.5
G6C G12A C24G G58C	≤ 0.5

Variant	yeast fitness
G6C C60U	0.712
G6C U13G	0.56
G6C A42C C49U C55U	0.578
G6C U7C G9C A65G	≤ 0.5
U7C U16G C29U C31A C46U	0.566
U7A U28A U32G G50C U54C	≤ 0.5
U7C C11A C30G C66U A69U	≤ 0.5
U7A A40G	0.73
G6C A40G	0.767
U7A G18C C22U C24U C60U	≤ 0.5
U7C A37C C60G G63A A65U A70C	≤ 0.5
G6C C22A U28A U53G	≤ 0.5
U7C C34U G52C	0.579
U7A C55U C61A	0.508
U7A U32G C33A C62G C66U	≤ 0.5
U7C A21G	0.761
U7C C31G A45U	≤ 0.5
G6C U32C A36C	≤ 0.5
U7A C29A G50C U54C	≤ 0.5
G6C U19G G48C	≤ 0.5
G6C U7A U64G	≤ 0.5
U7C A14G C33G G68C	≤ 0.5
G6C G10C A69C	0.589
U7A A43G	0.679

Variant	yeast fitness
G6C C31A A65G C66U	0.594
G6C C46G A57G C62U C66U	≤ 0.5
U7A U32A	0.588
U7A U32C	0.764
U7C C34U A45C C60G A65C	≤ 0.5
U7A G10A G41C A42U C46A	≤ 0.5
U7A C11U A65U	0.682
U7C U13A C24U G50U G51A U59A A65C	≤ 0.5
U7G A15G	0.913
U7A A42G C55G A57C	≤ 0.5
U7G A15G U19C A21G G41A	0.535
U7A U8G A69C	≤ 0.5
G6C U8C G58C	0.685
U7C C24G	0.645
G6C U13C G50A	≤ 0.5
U7A A42C	0.775
U7A C62G	0.63
G6C U7C C27U	≤ 0.5
U7C U28C C55U	≤ 0.5
U7G A21G U26C C31A G38C	≤ 0.5
U7G A21C G44C A69U	≤ 0.5
U7A C61A	0.603
U7C G9A C31G	0.77
G6C G39C G52A U53A	≤ 0.5

Variant	yeast fitness
U7C U53G	≤ 0.5
U7C U32G	0.576
G6C U16G A45U	0.584
G6C G39C G51A	0.741
G6C U28C A36C G51A C66A	≤ 0.5
G6C C11G C33U	≤ 0.5
U7A G10A A37G G41C A42U C46A C61G	0.738
U7A C29A	0.73
G6C C11U A21C	0.671
G6C C61U A70G	0.554
U7A A42U A45G	≤ 0.5
U7C U32G G68C	≤ 0.5
G6C C46G C62U C66U	0.533
U7C G9C G23A A36C C66A	0.544
U7C U53A A70G	≤ 0.5
G6C C33G C34U U64A	0.684
U7A A36G A40G G56C C62A	≤ 0.5
G6C C24A C46G	0.59
U7G A57G	0.72
U7C G67U A70U	0.544
G6C U13C C24G C34U U53C C55G C62A	≤ 0.5
U7C C29A A65G	≤ 0.5
U7C A37G C49A	≤ 0.5
U7C G41U G58C	≤ 0.5

Variant	yeast fitness
G6C G39A	0.86
U7C G63C	0.611
U7C C49G G63A	0.748
U7A C34A G44A C46U A70C	≤ 0.5
G6C C22U C30A C49U G52C	0.683
U7A A21C U32C G48C C60A	≤ 0.5
G6C G51A G58A	0.652
U7A C24U U47C	0.566
U7A A15C C27A U47C	≤ 0.5
U7C C33A A40U A57C	0.662
U7C C33G A37G A70G	≤ 0.5
U7C A20U C29U C30G C34A U35A C66A	≤ 0.5
U7C A15U C29A G38C	≤ 0.5
U7A G39C A43C G44C U47C C61U	≤ 0.5
U7A G18A C29G A37G C60A C62G	≤ 0.5
U7A A15U U54C	≤ 0.5
U7C C30U C61A	≤ 0.5
U7A A20C G25A G68C	≤ 0.5
U7A A37G A43G U53A G58C C66G	≤ 0.5
U7A A14U A15C U32C C46U G51C	≤ 0.5
G6C A40G C60U C61U	0.513
U7C C22U C29G G56A A70U	≤ 0.5
G6C A42C C49U C66A	≤ 0.5
